High-throughput results (PubChem BioAssay)
CYP2C19 inh: blockers of cytochrome P450 2C19 activity – biochemical, luminescence, ADME assay, primary screen | P33261 | CYP2C19 Supersomes, luciferin-H EGE luminescence, 30 min | inhibition, % at 5 µM | 96,000 tested, 21% active | AID 778, 2007;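 active = CYP2C19 inhibition above a set limit at 5 µM in the primary screen, cut at about 50% in these data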
CYP2C19 activ: human CYP2C19 activators, primary screen, biochemical, luminescence. Cytochrome P450 2C19 (Homo sapiens), P33261. recombinant CYP2C19, luciferin-H EGE luminescence; hits give high values; 0 = fully inhibited enzyme, 1 = untreated enzyme. activation factor at 5 µM. 96,000 tested, under 10 active. AID 1025, 2008;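 active = activation factor of at least 2 at 5 µM in the primary screen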
CYP2C9 act: human CYP2C9 activators, primary screen, biochemical, luminescence; Cytochrome P450 2C9 (Homo sapiens), P11712; recombinant CYP2C9, luciferin-H conversion; hits give high values; factor 1 = untreated enzyme, 0 = blocked; activation factor at 5 µM; 96,000 tested, 1.4% active; AID 1024, 2008;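 active = activation factor of 2 or more for CYP2C9 at a 5 µM dose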
Cav32 inh: Cav3.2 calcium influx blockers – cell-based, Fluo-4 calcium fluorescence, FDSS, MLSMR library, primary screen; AID 449739, 2010; Cav3.2-expressing cells; hits give low values; Voltage-dependent T-type calcium channel subunit alpha-1H (Homo sapiens), O95180; 100,000 tested, 4% active; B-score at 10 µM;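 active = single-dose well whose peak fluorescence ratio is a statistical outlier from its plate by either plate-standardised score or position-corrected B-score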
CYP2C9 inhib: blockers of cytochrome P450 2C9 activity – biochemical, luminescence, ADME assay, primary screen; P11712; CYP2C9 Supersomes, luciferin-H conversion; inhibition, % at 5 µM; 96,000 tested, 20% active; AID 777, 2007;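 active = blocking of liver enzyme CYP2C9 beyond about 50% at 5 µM, limit read from the data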
HIV Rev-RRE inh: HIV-1 Rev-RRE binding inhibitors, primary screen, biochemical, FRET, protein-RNA interaction | P05866 | Rev peptide-RRE RNA binding | inhibition, % at 8 µM | 97,000 tested, 0.79% active;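 active = inhibition above the screen-wide mean plus 3 SD, cut at about 35% in these data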
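Test system – labelled RRE RNA duplex and labelled Rev peptide · Signal – fluorescein-to-Cy5 FRET, 480 nm excitation · Evaluation – % inhibition of FRET ratio versus controls · Benchmarks – DMSO low control, neomycin B high control · Incubation – 5 min RNA-compound premix plus 15 min binding step, 25 °C · Medium – HEPES pH 7.5 salt buffer with EDTA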
Of the large screens only hits and unclear results are named; the others gave an inactive call. Only some compounds are listed: those with a hit (about 27% of all), similar ones and a draw of the others.

COc1cccc2cc(-c3nc(-c4cccs4)cs3)c(=O)oc12	CYP2C9 inhib 83
O=C(CN(Cc1ccco1)C(=O)Cn1nnc(-c2ccc(F)cc2)n1)NC1CCCC1	none (no result: Cav32 inh)
Cc1c(Br)c([N+](=O)[O-])nn1C(C)C(=O)NCc1cccnc1 (stereo unspecified)	CYP2C19 inh 76, CYP2C9 inhib 57
CCN(CC)C(=O)CSc1ccccc1N	none
O=C(NC1CCCC1)C(c1ccc(O)cc1)N(CC1CCCO1)C(=O)C1COc2ccccc2O1 (stereo unspecified)	CYP2C19 inh 56, CYP2C9 inhib 70
O=c1c2ccccc2sn1-c1cc(S(=O)(=O)N2CCOCC2)ccc1N1CCOCC1	CYP2C19 inh 66.0, CYP2C9 inhib 53.9
N#C/C(C(=O)N1CCOCC1)=C1/SC=C(c2ccccc2)N1c1ccccc1	none (no result: CYP2C19 inh, CYP2C19 activ, CYP2C9 act, Cav32 inh, CYP2C9 inhib)
Cc1cc2c(c(=O)n1Cc1cccnc1)C(c1ccccc1)C(C#N)=C(N)O2 (stereo unspecified)	none
c1ccc(OCCn2c(-c3ccco3)nc3ccccc32)cc1	none
CC(C)(C)n1nnnc1C(c1cccs1)N1CCCc2ccccc21 (stereo unspecified)	Cav32 inh -5.9
CCOC(=O)c1ccccc1NC(=O)c1cccc(F)c1	none
CCCCS(=O)(=O)Nc1ccc(Cc2ccncc2)cc1	CYP2C19 inh 100.0, CYP2C9 inhib 100.0
O=C(Nc1ccc(Cl)cc1)N1CCC(c2nc(-c3ccccc3Cl)no2)CC1	none
O=S(=O)(NCCSc1ccccc1)c1ccc(F)cc1	Cav32 inh -5.73
O=C(NCc1ccc2c(c1)OCO2)c1cc(-c2ccccc2)nn1CC1CC(c2cccnc2)=NO1 (stereo unspecified)	none (no result: CYP2C19 inh, CYP2C19 activ, CYP2C9 act, CYP2C9 inhib, HIV Rev-RRE inh)
Cc1ccc(-c2noc(CCC(=O)N3CCN(c4cccc(C(F)(F)F)c4)CC3)n2)cc1	CYP2C19 inh 77, CYP2C9 inhib 93 (no result: Cav32 inh, HIV Rev-RRE inh)
N#CC(c1ccc(Cl)cc1)c1ncc(C(F)(F)F)cc1Cl (stereo unspecified)	CYP2C19 inh 94, Cav32 inh -4.6
O=C(CN1CCN(c2ccc(F)cc2)CC1)N1CCC(Cc2ccccc2)CC1	CYP2C19 inh 54.4, CYP2C9 inhib 69.3
OCCCc1nc2ccccc2n1CCOc1ccccc1	CYP2C19 inh 84
COc1ccc(N(C)C(=O)CCS(=O)(=O)c2cccc3nonc23)c(OC)c1	CYP2C19 inh 64
O=C1C2CC=CCC2C(=O)N1Cc1ccccc1 (stereo unspecified)	none (no result: CYP2C19 inh, CYP2C19 activ, CYP2C9 act, CYP2C9 inhib)
O=C1NC(NS(=O)(=O)c2ccccc2)(C(F)(F)F)C(=O)N1Cc1cccnc1 (stereo unspecified)	CYP2C9 inhib 67
CCO[C@H]1OC(C(N)=O)=C[C@@H](C2CC2)[C@@H]1CCCO	none (no result: CYP2C19 inh, CYP2C19 activ, CYP2C9 act, CYP2C9 inhib, HIV Rev-RRE inh)
COCCCNc1oc(-c2ccccc2F)nc1C#N	CYP2C19 inh 66, CYP2C9 inhib 58
CC(=O)O[C@H]1CC(C)(C)C(=C=C/C(C)=C/C=C/C(C)=C/C=C/C=C(C)/C=C/C=C(\C)C(=O)C[C@@]23O[C@]2(C)C[C@@H](O)CC3(C)C)[C@](C)(O)C1	none (no result: CYP2C19 inh, CYP2C19 activ, CYP2C9 act, CYP2C9 inhib, HIV Rev-RRE inh)
CC(C)(C)NC(=O)c1cccc(NC(=O)c2ccc(NC(=O)c3ccco3)cc2)c1	CYP2C19 inh 74, CYP2C9 inhib 97
CC(C)OC(=O)C1=C(N)N2C(=O)CSC2=C(C(=O)OC(C)C)C1	none
Cc1cccc2c1N(CCCOc1ccccc1)C(=O)C2=O	CYP2C19 inh 62
Cc1onc(-c2ccccc2)c1C(=O)Nc1ccnn1C1CCCCC1	none
CCC1CCCCN1C(=O)CSc1nnc(-c2ccco2)o1 (stereo unspecified)	none (no result: CYP2C19 inh, CYP2C19 activ, CYP2C9 act, CYP2C9 inhib)
CCC(CC)c1nnc(NC(=O)CCN2C(=O)c3ccccc3C2=O)s1	none (no result: Cav32 inh)
Cc1cccc(CSc2nnnn2-c2ccccc2)c1	none
Cc1ccc2nc(/C(C#N)=C/c3cn[nH]c3-c3ccc(F)cc3)[nH]c2c1	none
O=C(c1cccc(C(=O)N2CCN(c3ncccn3)CC2)c1)N1CCN(c2ncccn2)CC1	none (no result: Cav32 inh)
Cc1ccc(O)c(NC(=O)C2CC(c3c(F)cccc3Cl)=NO2)c1 (stereo unspecified)	CYP2C19 inh 94
CNc1nc(-c2c[nH]c3ccccc23)cs1	CYP2C19 inh 73, CYP2C9 inhib 78
CCCCCCCCCC(=O)N/N=C/c1ccc(C)s1	CYP2C19 inh 76.9, CYP2C9 inhib 74.3
COCCNC(=O)c1onc(CSc2ccc(F)c(F)c2)c1C(=O)NCCOC	none (no result: CYP2C19 inh, CYP2C19 activ, CYP2C9 act, CYP2C9 inhib, HIV Rev-RRE inh)
Cn1c(CS(=O)Cc2c(Cl)cccc2Cl)nnc1SCc1c(Cl)cccc1Cl (stereo unspecified)	CYP2C19 inh 55
COc1ccc(NC(=O)C2CC(=O)OC23CCCCC3)cc1 (stereo unspecified)	none (no result: CYP2C19 inh, CYP2C19 activ, CYP2C9 act, Cav32 inh, CYP2C9 inhib)
CCCN1C2=C(C(=O)CC(C)(C)C2)C(c2ccc(F)cc2)C2=C1c1ccccc1C2=O (stereo unspecified)	CYP2C9 inhib 74.6 (no result: Cav32 inh)
CCOc1ccccc1NC(=O)CSCC(=O)Nc1ccccc1	CYP2C19 inh 93, CYP2C9 act 2.6
O=C(NC(=S)NNC(=O)c1cccs1)c1ccc(Br)o1	Cav32 inh -7.4
CSc1cccc(NC(=O)C(C)NS(=O)(=O)c2ccc(F)cc2)c1 (stereo unspecified)	CYP2C19 inh 61.8
COc1ccc(OC)c(NC(=O)COC(=O)c2ccc(-n3cnnn3)cc2)c1	CYP2C19 inh 63.3
N#CC(C#N)=CC1=C2OC(c3ccccc3)=CC(c3ccccc3)=C2CCC1	CYP2C9 inhib 79
O=C(CSc1nc2scc(-c3ccco3)c2c(=O)n1-c1ccccc1)N1CCOCC1	none
COC(=O)c1c(NC(=O)C2(C)Cc3ccccc3C(=O)O2)sc2c1CCCC2 (stereo unspecified)	CYP2C19 inh 60, CYP2C9 inhib 56
CC1CCCC(C)N1C(=O)c1cc(-c2cccs2)on1 (stereo unspecified)	none (no result: CYP2C19 inh, CYP2C19 activ, CYP2C9 act, CYP2C9 inhib, HIV Rev-RRE inh)
C#CCN1C(=O)C(O)(CC(=O)c2ccc3c(c2)OCCO3)c2ccccc21 (stereo unspecified)	CYP2C19 inh 77, Cav32 inh -3.8
Cc1nnc(N2C(=O)C(O)=C(C(=O)c3ccco3)C2c2ccc(F)cc2)s1 (stereo unspecified)	HIV Rev-RRE inh 52
Cc1cc(NC(=O)CCOc2ccccc2)no1	none
COc1cccc(/C(O)=C2\C(=O)C(=O)N(c3ccccn3)C2c2ccccc2OC)c1 (stereo unspecified)	none
C=CCSc1nc2sc(-c3ccccc3)cc2c(=O)n1N	CYP2C9 inhib 50
CCc1nc(C)cn1S(=O)(=O)c1cc(Br)ccc1OC	CYP2C19 inh 96
Cc1cc(NC(=O)CSc2nccn2-c2ccc(F)cc2)no1	CYP2C19 inh 69
CCc1cc2c(=O)c(-c3cnn(-c4ccccc4)c3)coc2c(CN2CCOCC2)c1O	CYP2C9 inhib 74
CCC1CCCCN1C(=O)CSc1nnc(-c2ccc(Cl)cc2)o1 (stereo unspecified)	CYP2C19 inh 82
O=C(NCc1nc2ccccc2[nH]1)C1=C[C@@H](c2ccccc2)C[C@@H](OCc2ccc(CO)cc2)O1	none (no result: CYP2C19 inh, CYP2C19 activ, CYP2C9 act, CYP2C9 inhib, HIV Rev-RRE inh)
CCN(Cc1ccccc1)S(=O)(=O)c1ccc(S(=O)(=O)N2CCN(CCC#N)CC2)cc1	none (no result: HIV Rev-RRE inh)
